Sampled rows, rich in hits. Any-hit rate of the full collection: about 3.3%.
Rev-RRE block: inhibitors of HIV-1 Rev-RRE RNA interaction | Rev peptide-RRE RNA binding, FRET | inhibition, % at 8 µM | 97,000 compounds, 0.79% hits;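 active = inhibition above the screen-wide mean plus 3 SD, cut at about 35% in these data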;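 note: 0% = median DMSO wells and 100% = median Neomycin B control wells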
Target sequence (P05866 whole entry, looked up): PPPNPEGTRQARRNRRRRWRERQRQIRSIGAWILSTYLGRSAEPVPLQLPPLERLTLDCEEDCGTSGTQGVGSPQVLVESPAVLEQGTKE
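Test system – labelled RRE RNA duplex and labelled Rev peptide · Reagent – labelled Rev peptide · Doses – one concentration, 8 µM nominal · Incubation – 5 + 15 min at 25 °C · Signal – FRET fluorescence readout · Read-out basis – % inhibition of FRET ratio versus controls · Control set – DMSO wells as 0% and neomycin B wells as 100% inhibition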
FAK blocker: blocks human focal adhesion kinase activity; Q05397; biochemical FAK kinase activity assay; inhibition, %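 (tested at 7 µM)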; 97,000 compounds, 0.84% hits; AID 727;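 note: 0% = DMSO and 100% = reference compound high control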
IL1B cytotox: HUVEC cytotoxicity counter-screen, IL-1B stimulated; HUVEC cell count loss, Hoechst imaging; cell count reduction, % at 2 µM; 94,000 compounds, 0.41% hits;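 active = cell count reduction more than 3 SD above the screen-wide mean, cut at about 70% in these data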;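 note: normalized per plate to untreated control cells as the no-loss baseline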
IL1B NFkB pot: enhances IL-1B driven NFkB nuclear translocation | 94,000 compounds, 0.3% hits | HUVEC IL-1B NFkB p65 nuclear translocation imaging | activation, % at 2 µM;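 active = activation above 40%, about the mean plus 3 SD, also judged a hit on visual image review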;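 note: percent activation is computed from the nuclear over cytoplasmic p65 intensity ratio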
NFkB transloc inh: blocks IL-1B driven NFkB nuclear translocation in HUVEC cells; 94,000 compounds, 0.43% hits; AID 796; inhibition, % at 2 µM; HUVEC IL-1B NFkB p65 nuclear translocation imaging;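 active = inhibition above about 30% together with a positive call from visual inspection of the well image, limit read from the data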;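 note: nuclear over cytoplasmic p65 intensity ratio measured by imaging; 0% = IL-1B stimulated DMSO wells and 100% = unstimulated DMSO wells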
Measles CPE: protection of cells from measles virus | Measles virus-infected cells, CPE protection, absorbance | 140,000 compounds, 1.5% hits | protection (pct of control), % at 4 µM; in the data active = protection mostly above about 24%, no sharp cut-off; inactive = mostly below about 26%
FAK inh confirm: confirmation of human focal adhesion kinase (FAK) inhibitors; shares compounds with FAK blocker; FAK kinase biochemical inhibition assay; inhibition, % at 7 µM; 750 compounds, 28% hits
* = called active by the depositor; x = no result given; [ ] = another dose, or the depositor's remark. Cut-off read from the data, not from the text of the source, unless noted: active = inhibition above about 19%; inactive = the rest.

SMILES	Rev-RRE block	FAK blocker	IL1B cytotox	IL1B NFkB pot	NFkB transloc inh	Measles CPE	FAK inh confirm
N=C1SC(c2ccccc2)C(=O)N1c1ncc(Cc2ccccc2Cl)s1 (stereo not given)	x	x	x	x	x	4.6	x
O=c1[nH]cnc2sc3c(c12)CCCC3	3.0	25.9*	10.8	-8.0	8.0	5.8	9.5
N#Cc1cc([N+](=O)[O-])cnc1N(CCO)CCO	x	x	x	x	x	7.2	x
CCCN(CCC)C(=O)CSc1nc2n[nH]c(C)c2c(=N)n1-c1ccc(OC)cc1	4.1	21.8*	35.0	0.8	-0.8	13.6	2.9
Cc1ccc(-c2onc3ccc(C=O)cc23)cc1	9.6	22.4*	-18.2	27.3	-27.3	6.5	29.6*
CCc1ccccc1NC(=S)N(CCCN1CCOCC1)Cc1cccs1	x	x	x	x	x	18.4	x
CCOC(=O)c1cnc2ccc(C(=O)OC)cc2c1Nc1ccc2c(c1)OCCO2	1.2	35.7*	-20.7	4.3	-4.3	3.2	10.6
O=C(Cn1c(=O)oc2cc(S(=O)(=O)N3CCCC3)ccc21)Nc1cccc(C(F)(F)F)c1	5.7	25.6*	9.2	10.6	-10.6	24.1	9.3
Cc1cc(NC(=O)CSc2c3c(nc4ccccc24)CCC3)no1	-2.9	26.8*	-2.4	-8.3	8.3	8.8	8.5
O=C(c1ccccc1)N(C1=NCCCCS1)c1ccccc1	x	x	x	x	x	2.7	x
CC1CCCCN1C(=O)CSc1ccc(-c2ccc(F)cc2)nn1 (stereo not given)	3.8	26.2*	-26.5	19.6	-19.6	14.9	9.8
O=C(/C=C/c1cccs1)Nc1ccc(Br)cn1	x	x	x	x	x	11.6	x
COC(=O)N/N=C/c1cn(CC(C)COc2ccccc2)c2ccccc12 (stereo not given)	x	x	x	x	x	13.1	x
COc1ccc(CNC(=O)C(C)N(Cc2ccco2)C(=O)c2snc(C(N)=O)c2N)cc1 (stereo not given)	5.3	10.6	-18.4	6.2	-6.3	6.2	x
CC(=O)Nc1ccc(S(=O)(=O)NCC(=O)OCC(=O)N2CCN(c3ccccc3)CC2)cc1	x	x	x	x	x	17.8	x
Oc1ccc(Br)cc1/C=N/n1cnc2ccccc21	5.6	19.0*	8.9	-8.5	8.5	-1.0	5.6
CC(Sc1nnc(Cc2cccs2)n1C1CCCCC1)C(N)=O (stereo not given)	4.5	26.3*	-15.5	6.8	-6.8	10.7	-1.2
c1cncc(-c2nc3ccccc3[nH]2)c1	5.9	27.7*	5.2	-0.5	0.5	5.6	3.1
C/C(=N\NC(=O)c1[nH]c2c([N+](=O)[O-])cc(C)cc2c1-c1ccccc1)c1cccnc1	0.3	19.7*	-14.9	8.2	-8.2	6.0	1.4
CN(CC(O)COc1c(F)cc(Br)cc1F)C1CCCCC1 (stereo not given)	x	x	x	x	x	15.3	x
CCCCn1c(SCC(=O)NC(C)CC)nc2ccc(N3CCOCC3)cc2c1=O (stereo not given)	-3.5	14.3	-33.3	-0.1	0.1	15.7	x
Cc1ccc(-c2c3c(nc4sc(C(N)=O)c(N)c24)CCC3)cc1	4.3	21.9*	-31.3	14.5	-14.5	4.1	5.3
Cc1cc(C)cc(N(CCC(=O)Nc2nnc(C)s2)S(=O)(=O)c2ccc(Cl)cc2)c1	x	x	x	x	x	7.1	x
C=CCN1C(=O)C(O)(CC(=O)c2ccc(-n3cccc3)cc2)c2ccccc21 (stereo not given)	1.6	-0.5	6.1	17.7	-17.7	3.1	x
COc1ccccc1C(=O)N/C(=C\c1ccc2c(c1)OCO2)C(=O)NCCc1nc2ccccc2[nH]1	x	x	x	x	x	3.7	x
SMILES	Rev-RRE block	FAK blocker	IL1B cytotox	IL1B NFkB pot	NFkB transloc inh	Measles CPE	FAK inh confirm
Cc1c(C(=O)OCC2CCCO2)[nH]c2c1C(=O)CC(c1ccco1)C2 (stereo not given)	-18.9	26.1*	-12.0	1.0	-1.0	5.5	4.4
COc1ccc(C(=O)Nc2ccc(N3CCCC3)cc2)cc1	3.3	32.0*	1.4	9.3	-9.3	3.8	13.0
O=C(OCC(=O)N1CCN(C(=O)c2ccco2)CC1)c1cc(-c2ccco2)nc2ccccc12	-8.8	69.2*	-13.9	0.5	-0.5	7.2	17.0
CC1(C)Cc2c(C#N)c(N3CCN(C(=O)c4ccccc4Cl)CC3)nc(-c3ccco3)c2CS1	50.8*	25.3*	3.2	2.5	-2.5	4.0	-1.0
CCOc1cc(CNc2ccc(O)cc2)cc(Br)c1OCc1ccccc1F	1.9	21.6*	-16.7	4.5	-4.5	3.4	3.2
Cc1c(N2C(=O)c3ccc4c5c(ccc(c35)C2=O)CC4)c(=O)n(-c2ccccc2)n1C	-28.4	70.0*	-54.2	18.9	-18.9	0.2	40.7*
C=CCN1C(=O)/C(=C/c2ccc(O)cc2)S/C1=N/c1nccs1	x	x	x	x	x	12.6	x
CC12CCCCC1N(O)C(=O)C(=O)N2O (stereo not given)	x	x	x	x	x	24.9	x
Cc1n[nH]c(C)c1CCc1nc2c3ccccc3nc(SCC(=O)Nc3ccccc3F)n2n1	7.0	21.1*	86.1*	-9.0	9.0	3.9	15.8
COc1ccc(C(=O)/C=C/c2ccc(N3CCCCC3)c([N+](=O)[O-])c2)cc1	x	x	x	x	x	3.5	x
Clc1ccc(Nc2ncn[nH]2)cc1	4.7	5.7	-9.5	2.0	-2.0	11.6	x
CN1c2ccccc2C(C)(C)C12C=Nc1c(cc(N3CCOCC3)c3ccccc13)O2 (stereo not given)	9.5	39.9*	-13.3	2.5	-2.5	12.6	-1.8
Cc1ccc2[nH]c3c(N4CCN(Cc5ccc6c(c5)OCO6)CC4)ncnc3c2c1	15.6	38.3*	-14.6	2.0	-2.0	12.6	18.0
O=c1c2ccccc2nc2ccc(NCc3ccco3)nn12	23.1	23.4*	6.6	0.2	-0.2	1.7	1.0
O=C(Cn1cncn1)c1ccc(F)cc1F	x	x	x	x	x	18.6	x
CCN(c1ccccc1)S(=O)(=O)c1ccc(Cl)c(NC(=O)Nc2ccc(Cl)cc2C#N)c1	x	x	x	x	x	6.7	x
CCN1C=CC(=C2C(=O)c3ccccc3C2=O)C=C1	11.4	36.4*	-1.2	-1.4	1.4	39.6*	11.2
CCOc1ccccc1-c1nc(-c2ccc(NC(=O)Cc3ccc(OC)cc3)cc2)no1	8.6	24.9*	33.3	0.7	-0.7	3.4	7.8
C=CCN(c1cccc(C(F)(F)F)c1)S(=O)(=O)c1cccc(C(=O)OCC(=O)Nc2ccccc2)c1	x	x	x	x	x	6.0	x
O=C(COC(=O)C1CC2C=CC1C2)NCc1ccco1 (stereo not given)	-8.8	30.1*	-6.6	-4.3	4.3	8.3	3.0
CN(C)c1ccc(N/C(=N\S(=O)(=O)c2cccs2)c2ccccc2)cc1	x	x	x	x	x	4.4	x
CCOC(=O)Cc1csc(NC(=O)Cc2cccs2)n1	1.7	19.4*	-24.6	27.1	-27.1	9.9	3.0
CC(=O)Nc1cc(OC(C)=O)c2nonc2c1OC(C)=O	4.7	57.3*	45.8	9.2	-9.2	x	3.0
O/N=C/c1cc(Br)ccc1OCc1cccc(F)c1	14.1	19.8*	-5.5	-4.2	4.2	9.1	5.7
COC(=O)c1ccc(C(=O)OC)c(NC(=O)CN(c2ccc3c(c2)OCO3)S(C)(=O)=O)c1	9.7	-0.1	19.7	7.8	-7.8	32.2	x
CCn1c(C)cs/c1=N\C(=S)Nc1ccccc1C	x	x	x	x	x	27.6	x

Assay outcomes: PubChem, several laboratories
